Measured values from ChEMBL document CHEMBL1131123, “Extended aromatic furan amidino derivatives as anti-Pneumocystis carinii agents” (J Med Chem, 1998).

Legend:
[1] = In vivo evaluation of iv dosage of the Dicationic furans against Pneumocystis carinii in rats measured 2 umol/kg/day; type: ADME, organism-based; details: rat
Procedure, shortened: (§1)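 Intravenous dosing of test dications in immunosuppressed rats infected with P. carinii, following a previously described protocol. Infection is scored by lung cyst burden relative to pooled saline-control animals.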

Rattus norvegicus [2] = test: In vivo evaluation of iv dosage of the Dicationic furans against Pneumocystis carinii in lung tissue of rats at 2 umol/kg/day; type: functional
Procedure, shortened: (§2)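 Immunosuppressed rat model of P. carinii pneumonia. Compounds are dosed intravenously. Read-out is cysts per g of lung tissue, compared against pooled saline-treated control rats (n = 125). Other details follow ref 2.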

[3] = In vivo evaluation of iv dosage of the Dicationic furans against Pneumocystis carinii in rats measured 10 umol/kg/day; type: ADME, organism-based; details: rat; procedure, shortened: as §1
Rattus norvegicus [4] = test: In vivo evaluation of iv dosage of the Dicationic furans against Pneumocystis carinii in lung tissue of rats at 10 umol/kg/day; type: functional; procedure, shortened: as §2
Rattus norvegicus [5] = test: In vivo evaluation of iv dosage of the Dicationic furans against Pneumocystis carinii in lung tissue of rats at 3.8 umol/kg/day; type: functional; procedure, shortened: as §2
Rattus norvegicus [6] = test: In vivo evaluation of iv dosage of the furan dications against Pneumocystis carinii in lung tissue of rats at 7.1 umol/kg/day; type: functional; procedure, shortened: as §2
Rattus norvegicus [7] = test: In vivo evaluation of iv dosage of the Dicationic furans against Pneumocystis carinii in lung tissue of rats at 2.5 umol/kg/day; type: functional; procedure, shortened: as §2
[8] = In vivo evaluation of iv dosage of the Dicationic furans against Pneumocystis carinii in rats measured 0.2 umol/kg/day; type: ADME, organism-based; details: rat; procedure, shortened: as §1
[9] = In vivo evaluation of iv dosage of the Dicationic furans against Pneumocystis carinii in rats measured 10.8 umol/kg/day; type: ADME, organism-based; details: rat; procedure, shortened: as §1
Rattus norvegicus [10] = test: In vivo evaluation of iv dosage of the Dicationic furans against Pneumocystis carinii in lung tissue of rats at 2.2 umol/kg/day; type: functional; procedure, shortened: as §2
[11] = In vivo evaluation of iv dosage of the Dicationic furans against Pneumocystis carinii in rats measured 1.1 umol/kg/day; type: ADME, organism-based; details: rat; procedure, shortened: as §1
Rattus norvegicus [12] = test: In vivo evaluation of iv dosage of the Dicationic furans against Pneumocystis carinii in lung tissue of rats at 0.2 umol/kg/day; type: functional; procedure, shortened: as §2
Rattus norvegicus [13] = test: In vivo evaluation of iv dosage of the Dicationic furans against Pneumocystis carinii in lung tissue of rats at 10.8 umol/kg/day; type: functional; procedure, shortened: as §2
[14] = In vivo evaluation of iv dosage of the Dicationic furans against Pneumocystis carinii in rats measured 2.2 umol/kg/day; type: ADME, organism-based; details: rat; procedure, shortened: as §1
Rattus norvegicus [15] = test: In vivo evaluation of iv dosage of the Dicationic furans against Pneumocystis carinii in lung tissue of rats at 1.1 umol/kg/day; type: functional; procedure, shortened: as §2
Rattus norvegicus [16] = test: In vivo evaluation of iv dosage of the Dicationic furans against Pneumocystis carinii in lung tissue of rats at 9.4 umol/kg/day; type: functional; procedure, shortened: as §2
Rattus norvegicus [17] = test: In vivo evaluation of iv dosage of the Dicationic furans against Pneumocystis carinii in lung tissue of rats at 0.9 umol/kg/day; type: functional; procedure, shortened: as §2
[18] = In vivo evaluation of iv dosage of the Dicationic furans against Pneumocystis carinii in rats measured 1.9 umol/kg/day; type: ADME, organism-based; details: rat; procedure, shortened: as §1
Rattus norvegicus [19] = test: In vivo evaluation of iv dosage of the Dicationic furans against Pneumocystis carinii in lung tissue of rats at 1.9 umol/kg/day; type: functional; procedure, shortened: as §2
[20] = In vivo evaluation of iv dosage of the Dicationic furans against Pneumocystis carinii in rats measured 0.9 umol/kg/day; type: ADME, organism-based; details: rat; procedure, shortened: as §1
Rattus norvegicus [21] = test: In vivo evaluation of iv dosage of the Dicationic furans against Pneumocystis carinii in lung tissue of rats at 5 umol/kg/day; type: functional; procedure, shortened: as §2
[22] = In vivo evaluation of iv dosage of the Dicationic furans against Pneumocystis carinii in rats measured 5 umol/kg/day; type: ADME, organism-based; details: rat; procedure, shortened: as §1
[23] = In vivo evaluation of iv dosage of the Dicationic furans against Pneumocystis carinii in rats measured 0.3 umol/kg/day; type: ADME, organism-based; details: rat; procedure, shortened: as §1
[24] = In vivo evaluation of iv dosage of the Dicationic furans against Pneumocystis carinii in rats measured 0.03 umol/kg/day; type: ADME, organism-based; details: rat; procedure, shortened: as §1
Rattus norvegicus [25] = test: In vivo evaluation of iv dosage of the Dicationic furans against Pneumocystis carinii in lung tissue of rats at 13.3 umol/kg/day; type: functional
Procedure, shortened: (§3)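 Immunosuppressed rat model of P. carinii pneumonia, with test compounds dosed intravenously per an earlier protocol. Read-out is cyst count per g of lung tissue, compared against pooled saline-treated controls.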

[26] = In vivo evaluation of iv dosage of the Dicationic furans against Pneumocystis carinii in rats measured 2.7 umol/kg/day; type: ADME, organism-based; details: rat; procedure, shortened: as §1
Rattus norvegicus [27] = test: In vivo evaluation of iv dosage of the Dicationic furans against Pneumocystis carinii in lung tissue of rats at 0.3 umol/kg/day; type: functional; procedure, shortened: as §3
[28] = In vivo evaluation of iv dosage of the Dicationic furans against Pneumocystis carinii in rats measured 13.3 umol/kg/day; type: ADME, organism-based; details: rat; procedure, shortened: as §1
Rattus norvegicus [29] = test: In vivo evaluation of iv dosage of the Dicationic furans against Pneumocystis carinii in lung tissue of rats at 0.03 umol/kg/day; type: functional; procedure, shortened: as §3
Rattus norvegicus [30] = test: In vivo evaluation of iv dosage of the Dicationic furans against Pneumocystis carinii in lung tissue of rats at 2.7 umol/kg/day; type: functional; procedure, shortened: as §3
Rattus norvegicus [31] = test: In vivo evaluation of iv dosage of the furan dications against Pneumocystis carinii in lung tissue of rats at 22 umol/kg/day; type: functional; procedure, shortened: as §2

CC(C)/N=C(\N)c1ccc2[nH]c(-c3ccc(-c4nc5cc(/C(N)=N/C(C)C)ccc5[nH]4)o3)nc2c1.Cl
Toxicity [1]: 0 | Control (Rattus norvegicus [2]): 31.77 | Toxicity [3]: 0 | Control (Rattus norvegicus [4]): 0.11%

Cl.N=C(NC1CCCC1)c1ccc2[nH]c(-c3ccc(-c4nc5cc(C(=N)NC6CCCC6)ccc5[nH]4)o3)nc2c1
Control (Rattus norvegicus [5]): 53.81%

Cl.N=C(N)c1ccc2[nH]c(-c3ccc(-c4nc5cc(C(=N)N)ccc5[nH]4)o3)nc2c1
Control (Rattus norvegicus [4]): 1.8%

Cl.N=C(N)c1ccc2[nH]c(-c3ccc(-c4ccc(-c5ccc(-c6nc7cc(C(=N)N)ccc7[nH]6)cc5)o4)cc3)nc2c1
Control (Rattus norvegicus [6]): 180%

N=C(NC1CCCC1)c1ccc(-c2ccc(-c3nc4cc(C(=N)NC5CCCC5)ccc4[nH]3)o2)cc1
Control (Rattus norvegicus [7]): 0.82%

CC(C)/N=C(\N)c1ccc(-c2ccc(-c3nc4cc(/C(N)=N\C(C)C)ccc4[nH]3)o2)cc1
Control (Rattus norvegicus [4]): 0.13%

CC(C)NC(=N)c1ccc(-c2ccc(-c3ccc(C(=N)NC(C)C)cc3)o2)cc1
Toxicity [8]: 0 | Toxicity [9]: 0 | Control (Rattus norvegicus [10]): 10.04% | Toxicity [11]: 0 | Control (Rattus norvegicus [12]): 201.74% | Control (Rattus norvegicus [13]): 0.24% | Toxicity [14]: 0 | Control (Rattus norvegicus [15]): 14%

N=C(NC1CCCC1)c1ccc(-c2ccc(-c3ccc(C(=N)NC4CCCC4)cc3)o2)cc1
Control (Rattus norvegicus [16]): 0.04% | Toxicity [8]: 0 | Control (Rattus norvegicus [17]): 0.13% | Control (Rattus norvegicus [12]): 111.65% | Toxicity [18]: 0 | Control (Rattus norvegicus [19]): 0.09% | Toxicity [20]: 0

N=C(N)c1ccc(-c2ccc(-c3nc4cc(C(=N)N)ccc4[nH]3)o2)cc1
Control (Rattus norvegicus [21]): 50.98% | Toxicity [22]: 0

N=C(N)c1ccc(-c2ccc(-c3ccc(C(=N)N)cc3)o2)cc1 [FURAMIDINE]
Toxicity [23]: 0 | Toxicity [24]: 0 | Control (Rattus norvegicus [25]): 0.73% | Toxicity [26]: 0 | Control (Rattus norvegicus [27]): 6.42% | Toxicity [28]: 0 | Control (Rattus norvegicus [29]): 26.23% | Control (Rattus norvegicus [30]): 6.74%

N=C(N)c1ccc(OCCCCCOc2ccc(C(=N)N)cc2)cc1 [PENTAMIDINE]
Control (Rattus norvegicus [31]): 1.82%
